The molecules below were run against Muscarinic acetylcholine receptor M4 (Rattus norvegicus) (UniProt P08485) (assay: ACh potentiation at rat M4, late-stage follow-up, counter-screen for M4 PAM project, CHO Gqi5 cells, calcium (AID 588751)). Conditions: calcium fluorescence, ACh EC20.
How it was run: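 Signal: kinetic calcium fluorescence with Fluo-4 dye / Material: CHO cells stably co-expressing rat M4 receptor and chimeric Gqi5 / Doses: dose series in 0.3% DMSO final / Probe or stimulus: acetylcholine at EC20, then acetylcholine at EC80 / Timing: 144 s compound pre-exposure, EC80 ACh 86 s after EC20, 37 °C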

Sequence of Muscarinic acetylcholine receptor M4 (Rattus norvegicus) (P08485 whole entry, looked up): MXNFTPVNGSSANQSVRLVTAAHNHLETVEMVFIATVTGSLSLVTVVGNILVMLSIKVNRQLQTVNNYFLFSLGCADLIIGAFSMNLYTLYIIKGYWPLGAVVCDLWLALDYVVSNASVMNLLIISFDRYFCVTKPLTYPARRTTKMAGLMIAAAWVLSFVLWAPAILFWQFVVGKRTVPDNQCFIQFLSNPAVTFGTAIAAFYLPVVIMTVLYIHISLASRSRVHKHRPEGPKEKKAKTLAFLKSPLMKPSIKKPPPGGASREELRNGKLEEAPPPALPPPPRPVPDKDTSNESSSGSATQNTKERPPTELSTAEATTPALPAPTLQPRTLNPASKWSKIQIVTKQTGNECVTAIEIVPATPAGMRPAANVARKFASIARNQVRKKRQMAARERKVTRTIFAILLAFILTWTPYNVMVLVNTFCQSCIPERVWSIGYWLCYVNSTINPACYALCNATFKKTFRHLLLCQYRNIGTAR

EC50 [µM] | Compound
0.229 | Cc1nc2sc(C(=O)NCCc3ccncc3)c(N)c2c(C)c1Cl
0.272 | Cc1nc2sc(C(=O)NCc3cccnc3)c(N)c2c(C)c1Cl
0.527 | Cc1nc2sc(C(=O)NCc3ccncn3)c(N)c2c(C)c1Cl
0.173 | Cc1nc2sc(C(=O)NCc3ccncc3)c(N)c2c(C)c1Cl

More lines, now with the values behind:

Compound | EC50 [µM]
Cc1nc2sc(C(=O)NC3CC3)c(N)c2c(C)c1Cl | 0.151
Cc1nc2sc(C(=O)NCc3ccccc3)c(N)c2c(C)c1Cl | 0.126
Cc1nc2sc(C(=O)NCc3ccc4c(c3)OCO4)c(N)c2c(C)c1Cl | 0.0616
Cc1nc2sc(C(=O)NCc3cccc(F)c3F)c(N)c2c(C)c1Cl | 0.114
Cc1nc2sc(C(=O)NCc3nccs3)c(N)c2c(C)c1Cl | 0.187

From PubChem BioAssay AID588751 (Vanderbilt Specialized Chemistry Center, 2011)
